The source made the active and inactive calls. The calls are words filed in the database; no cut-off is given here.
Experiments:
D(2) dopamine receptor = D(2) dopamine receptor (Rattus norvegicus, UniProt P61169); test: Displacement of [3H]spiperone from dopamine D2 receptor in CRL:CD(SD)BR-COBS rat striatum by scintillation spectrometry
[1] = target: Voltage-gated inwardly rectifying potassium channel KCNH2 (Homo sapiens, UniProt Q12809); test: Binding affinity to human ERG expressed in HEK293 cells; type: cell-based
[2] = Partition coefficient, log P of the compound; type: physicochemical; conditions: octanol/water
[3] = target: T1, 5-hydroxytryptamine receptor 1A (Rattus norvegicus, UniProt P19327); test: Displacement of [3H]8OH-DPAT from 5HT1A receptor in rat CRL:CD(SD)BR-COBS hippocampus by scintillation spectrometry; type: tissue-based
T1 sequence (P19327 whole entry): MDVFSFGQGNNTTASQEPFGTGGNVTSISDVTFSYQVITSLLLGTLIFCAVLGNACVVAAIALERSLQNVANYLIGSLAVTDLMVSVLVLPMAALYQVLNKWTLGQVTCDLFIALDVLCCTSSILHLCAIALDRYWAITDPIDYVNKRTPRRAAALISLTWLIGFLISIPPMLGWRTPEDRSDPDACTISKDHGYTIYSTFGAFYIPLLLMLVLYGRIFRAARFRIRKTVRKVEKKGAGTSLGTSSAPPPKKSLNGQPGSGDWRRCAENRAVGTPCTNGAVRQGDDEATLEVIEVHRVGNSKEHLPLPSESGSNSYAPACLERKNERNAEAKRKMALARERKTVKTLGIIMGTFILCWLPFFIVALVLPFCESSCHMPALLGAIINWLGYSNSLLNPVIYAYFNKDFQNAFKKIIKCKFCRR
Procedure, shortened: (§1)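 Radioligand displacement binding gave Ki (nM). Each value is the mean of three determinations, with SD within 10% of the mean.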

[4] = target: 5-hydroxytryptamine receptor 2A (Rattus norvegicus, UniProt P14842); test: Displacement of [3H]ketanserin from 5HT2A receptor in CRL:CD(SD)BR-COBS rat cortex by scintillation spectrometry
[5] = Displacement of [3H]mesulergine from 5HT2C receptor in CRL:(HA) BR albino guinea pig cortex by scintillation spectrometry; design: species or system Cavia porcellus; procedure, shortened: as §1
D(1A) dopamine receptor = D(1A) dopamine receptor (Rattus norvegicus, UniProt P18901); test: Displacement of [3H]SCH23390 from dopamine D1 receptor in CRL:CD(SD)BR-COBS rat striatum by scintillation spectrometry
[6] = Lipophilicity, log D at pH 7.4; type: physicochemical; conditions: buffer
Mus musculus [7] = test: Antipsychotic activity in NMRI mouse assessed as inhibition of PCP-induced locomotor activity at 3 mg/kg, ip administered 30 mins prior to testing measured for 60 mins; type: functional, organism-based; design: dose 3 mg/kg
Mus musculus [8] = test: Antipsychotic activity in NMRI mouse assessed as reduction of PCP-induced locomotor activity at 10 mg/kg, ip administered 30 mins prior to testing measured for 60 mins; type: functional, organism-based; design: dose 10 mg/kg
[9] = AUC (0 to 6 hrs) in NMRI mouse at 3 mg/kg, ip; type: ADME, organism-based; design: time < 6 hr, dose 3 mg/kg, route intraperitoneal; conditions: plasma
Procedure, shortened: (§2)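 Mice received a single 3 mg/kg ip dose, and plasma concentrations were measured over time. […] Cmax, Tmax and T1/2 were taken from the plasma level profiles.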

Mus musculus [10] = test: Antipsychotic activity in NMRI mouse assessed as increase of MK-801-induced locomotor activity at 1 mg/kg, ip administered 30 mins prior to testing measured for 60 mins; type: functional, organism-based; design: dose 1 mg/kg
[11] = Tmax in NMRI mouse at 3 mg/kg, ip; type: ADME, organism-based; design: dose 3 mg/kg, route intraperitoneal; conditions: in vivo; procedure, shortened: as §2
[12] = Cmax in NMRI mouse at 3 mg/kg, ip; type: ADME, organism-based; design: dose 3 mg/kg, route intraperitoneal; conditions: in vivo; procedure, shortened: as §2
Mus musculus [13] = test: Antipsychotic activity in ip dosed NMRI mouse assessed as reduction in spontaneous exploratory locomotor activity administered 30 mins prior to testing measured for 60 mins; type: functional
Mus musculus [14] = test: Antipsychotic activity in NMRI mouse assessed as reduction in spontaneous exploratory locomotor activity at 10 mg/kg, ip administered 30 mins prior to testing measured for 60 mins; type: functional; conditions: route intraperitoneal
Mus musculus [15] = test: Antipsychotic activity in NMRI mouse assessed as reduction in methamphetamine-induced locomotor activity at > 30 mg/kg, ip administered 30 mins prior to testing measured for 60 mins; type: functional; conditions: route intraperitoneal
Mus musculus [16] = test: Antipsychotic activity in NMRI mouse assessed as reduction in spontaneous exploratory locomotor activity at 30 mg/kg, ip administered 30 mins prior to testing measured for 60 mins; type: functional; conditions: route intraperitoneal
Mus musculus [17] = test: Antipsychotic activity in NMRI mouse assessed as reduction in MK-801-induced locomotor activity at 10 mg/kg, ip administered 30 mins prior to testing measured for 60 mins; type: functional; conditions: route intraperitoneal
[18] = Half life in NMRI mouse at 3 mg/kg, ip; type: ADME, organism-based; design: dose 3 mg/kg, route intraperitoneal; conditions: in vivo; procedure, shortened: as §2
Mus musculus [19] = test: Antipsychotic activity in ip dosed NMRI mouse assessed as reduction in methamphetamine-induced locomotor activity administered 30 mins prior to testing measured for 60 mins; type: functional
Procedure, shortened: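 Mice were made hyperactive by methamphetamine pretreatment, then dosed with the compound. Read-out was locomotor hypermotility. Doses ranged from 0.3 to 30 mg/kg.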

Mus musculus [20] = test: Antipsychotic activity in NMRI mouse assessed as increase of spontaneous exploratory locomotor activity at 1 mg/kg, ip administered 30 mins prior to testing measured for 60 mins; type: functional
Mus musculus [21] = test: Antipsychotic activity in NMRI mouse assessed as increase of methamphetamine-induced locomotor activity at 0.3 mg/kg, ip administered 30 mins prior to testing measured for 60 mins; type: functional, organism-based; design: dose 0.3 mg/kg
Mus musculus [22] = test: Antipsychotic activity in NMRI mouse assessed as reduction in MK-801-induced locomotor activity at 30 mg/kg, ip administered 30 mins prior to testing measured for 60 mins; type: functional; conditions: route intraperitoneal

Chain of D(2) dopamine receptor (P61169 whole entry): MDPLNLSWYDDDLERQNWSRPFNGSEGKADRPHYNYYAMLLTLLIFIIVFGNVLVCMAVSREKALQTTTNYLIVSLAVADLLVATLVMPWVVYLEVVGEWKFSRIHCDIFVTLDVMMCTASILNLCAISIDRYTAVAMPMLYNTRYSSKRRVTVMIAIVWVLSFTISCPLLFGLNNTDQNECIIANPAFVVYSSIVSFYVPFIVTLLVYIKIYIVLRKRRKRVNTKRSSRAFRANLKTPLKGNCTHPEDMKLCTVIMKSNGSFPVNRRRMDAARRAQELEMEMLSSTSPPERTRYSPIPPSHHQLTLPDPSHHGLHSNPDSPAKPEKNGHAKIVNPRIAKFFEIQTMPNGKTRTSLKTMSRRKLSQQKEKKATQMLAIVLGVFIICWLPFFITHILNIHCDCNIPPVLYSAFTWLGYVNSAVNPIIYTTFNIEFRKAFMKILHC
Chain of D(1A) dopamine receptor (P18901 whole entry): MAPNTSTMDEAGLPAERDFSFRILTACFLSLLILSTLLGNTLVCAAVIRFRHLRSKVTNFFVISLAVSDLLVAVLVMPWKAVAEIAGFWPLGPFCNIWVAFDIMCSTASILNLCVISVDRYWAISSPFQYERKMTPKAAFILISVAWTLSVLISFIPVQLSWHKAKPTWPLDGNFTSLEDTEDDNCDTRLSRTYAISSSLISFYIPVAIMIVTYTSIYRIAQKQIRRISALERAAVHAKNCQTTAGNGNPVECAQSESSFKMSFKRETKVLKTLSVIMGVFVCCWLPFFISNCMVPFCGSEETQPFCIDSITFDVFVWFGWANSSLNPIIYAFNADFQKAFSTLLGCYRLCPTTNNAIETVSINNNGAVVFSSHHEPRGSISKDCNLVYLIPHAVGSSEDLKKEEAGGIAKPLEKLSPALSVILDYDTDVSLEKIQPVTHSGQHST
Chain of 5-hydroxytryptamine receptor 2A (P14842 whole entry): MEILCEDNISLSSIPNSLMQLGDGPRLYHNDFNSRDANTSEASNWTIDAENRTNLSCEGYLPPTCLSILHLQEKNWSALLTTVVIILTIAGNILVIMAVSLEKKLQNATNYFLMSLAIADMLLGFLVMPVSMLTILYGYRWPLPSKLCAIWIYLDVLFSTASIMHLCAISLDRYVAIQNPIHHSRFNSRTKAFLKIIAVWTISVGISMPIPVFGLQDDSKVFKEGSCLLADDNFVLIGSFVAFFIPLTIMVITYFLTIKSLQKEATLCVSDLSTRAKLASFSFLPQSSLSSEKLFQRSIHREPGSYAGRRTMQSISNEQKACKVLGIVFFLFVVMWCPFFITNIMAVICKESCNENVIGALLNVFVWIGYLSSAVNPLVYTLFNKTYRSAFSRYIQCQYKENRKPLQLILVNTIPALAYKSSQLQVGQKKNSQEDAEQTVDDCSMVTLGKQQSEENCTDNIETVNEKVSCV
Chain of Voltage-gated inwardly rectifying potassium channel KCNH2 (Q12809 whole entry): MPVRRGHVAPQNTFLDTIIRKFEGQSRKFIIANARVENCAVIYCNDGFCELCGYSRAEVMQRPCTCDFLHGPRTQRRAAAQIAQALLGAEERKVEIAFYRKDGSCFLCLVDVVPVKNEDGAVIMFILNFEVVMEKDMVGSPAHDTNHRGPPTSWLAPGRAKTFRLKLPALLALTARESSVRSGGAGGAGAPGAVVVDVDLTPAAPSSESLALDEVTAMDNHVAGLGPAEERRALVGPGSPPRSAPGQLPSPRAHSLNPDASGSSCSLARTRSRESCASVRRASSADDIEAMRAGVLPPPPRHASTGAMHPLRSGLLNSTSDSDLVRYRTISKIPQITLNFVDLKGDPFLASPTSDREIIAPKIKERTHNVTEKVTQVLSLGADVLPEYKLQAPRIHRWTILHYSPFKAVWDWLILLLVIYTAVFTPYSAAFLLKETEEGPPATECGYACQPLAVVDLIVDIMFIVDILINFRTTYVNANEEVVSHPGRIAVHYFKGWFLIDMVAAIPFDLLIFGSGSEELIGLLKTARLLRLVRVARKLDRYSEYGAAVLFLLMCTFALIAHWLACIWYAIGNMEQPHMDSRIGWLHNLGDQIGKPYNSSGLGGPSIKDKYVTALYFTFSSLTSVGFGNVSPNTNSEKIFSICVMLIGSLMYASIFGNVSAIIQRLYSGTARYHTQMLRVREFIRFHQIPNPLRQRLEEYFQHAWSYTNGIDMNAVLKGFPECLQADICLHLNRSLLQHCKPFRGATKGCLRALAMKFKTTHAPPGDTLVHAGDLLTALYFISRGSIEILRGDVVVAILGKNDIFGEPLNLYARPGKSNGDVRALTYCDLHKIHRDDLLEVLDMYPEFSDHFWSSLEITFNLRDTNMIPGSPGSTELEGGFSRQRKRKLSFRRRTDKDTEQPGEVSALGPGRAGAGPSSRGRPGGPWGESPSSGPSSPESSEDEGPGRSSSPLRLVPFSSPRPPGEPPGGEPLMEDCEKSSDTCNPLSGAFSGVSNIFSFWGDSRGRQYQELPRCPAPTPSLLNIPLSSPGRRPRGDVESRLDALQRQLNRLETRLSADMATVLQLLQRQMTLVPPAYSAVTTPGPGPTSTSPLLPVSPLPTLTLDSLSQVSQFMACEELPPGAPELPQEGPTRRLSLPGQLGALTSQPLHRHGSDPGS

| SMILES | Ki (D(2) dopamine receptor) [nM] | Ki [1] [nM] | logP [2] | Ki [3] [nM] | Ki [4] [nM] | Ki [5] [nM] | Ki (D(1A) dopamine receptor) [nM] | logD [6] | Activity (Mus musculus [7]) | Activity (Mus musculus [8]) | AUC(0-t) at 6 h [9] [ng·h/mL] | Tmax [11] [min] | Cmax [12] [ng/mL] | also measured |
| --- | --- | --- | --- | --- | --- | --- | --- | --- | --- | --- | --- | --- | --- | --- |
| Clc1cccc(N2CCN(CCCCCCN3CCN(c4cccc(Cl)c4)CC3)CC2)c1 | 11 | 300 | 5.35 | 16 | 98 | 504 | > 1000 | 4.58 |  |  |  |  |  |  |
| Cc1cccc(N2CCN(CCCCCCN3CCN(c4ccnc5ccccc45)CC3)CC2)c1 |  | 900 | 6.23 |  |  |  |  | 3.67 |  |  |  |  |  |  |
| Cc1cccc(N2CCN(CCCCCCN3CCN(c4cccc(C)n4)CC3)CC2)c1 | 33 |  | 4.62 | 11 | 6 | 68 | > 1000 | 2.46 | Active | Active | 243 | 120 | 58 | Activity (Mus musculus [10]): Active |
| c1ccc(N2CCN(CCCCCCN3CCN(c4ccnc5ccccc45)CC3)CC2)cc1 | 41 | 3800 | 5.61 | 49 | 34 | > 1000 | > 1000 | 3.1 |  |  |  |  |  |  |
| O=C1CCc2ccc(OCCCCN3CCN(c4cccc(Cl)c4Cl)CC3)cc2N1 [ARIPIPRAZOLE] |  |  |  |  |  |  |  |  | Active | Active |  |  |  | ED50 (Mus musculus [13]): 2.5 mg/kg |
| c1ccc(N2CCN(CCCCCCN3CCN(c4ccccc4)CC3)CC2)cc1 | 1 | 8000 | 3.83 | 3 | 31 | > 1000 | > 1000 | 2.96 | Active | Active | 198 | 30 | 71 | Activity (Mus musculus [14]): 10 mg/kg; Activity (Mus musculus [15]): >30 mg/kg |
| Cc1cccc(N2CCN(CCCCCCN3CCN(c4ccccc4)CC3)CC2)n1 | 24 |  | 3.99 | 8 | 25 | 309 | > 1000 | 1.89 | Active | Active | 362 | 18 | 121 | Activity (Mus musculus [16]): 30 mg/kg; Activity (Mus musculus [17]): 10 mg/kg; half-life [18]: 150 min |
| COc1cccc(N2CCN(CCCCCCN3CCN(c4cccc(Cl)c4)CC3)CC2)c1 | 4 | 1200 | 4.7 | 1 | 7 | 92 | > 1000 | 3.89 |  |  |  |  |  |  |
| c1ccc(N2CCN(CCCCCCN3CCN(c4ccccn4)CC3)CC2)nc1 | 159 | > 10000 | 3.39 | 16 | 45 | > 1000 | > 1000 | 1.33 | Active | Active | 84 | 60 | 26 | Activity (Mus musculus [16]): 30 mg/kg |
| COc1cccc(N2CCN(CCCCCCN3CCN(c4cccc(OC)c4)CC3)CC2)c1 | 27 | 2400 | 4.19 | 8 | 28 | 303 | > 1000 | 3.25 |  |  |  |  |  |  |
| Cc1cccc(N2CCN(CCCCCCN3CCN(c4cccc(C)c4)CC3)CC2)c1 | 70 | 2200 | 5 | 48 | 20 | 120 | > 1000 | 4.03 |  |  |  |  |  |  |
| CN1CCN(C2=Nc3cc(Cl)ccc3Nc3ccccc32)CC1 [CLOZAPINE] |  |  |  |  |  |  |  |  | Active | Active |  |  |  | ED50 (Mus musculus [13]): 2.4 mg/kg; ED50 (Mus musculus [19]): 2.5 mg/kg |
| Cc1cccc(N2CCN(CCCCCCN3CCN(c4ccccc4)CC3)CC2)c1 | 20 | 3800 | 4.45 | 19 | 10 | 182 | > 1000 | 3.53 | Active | Active | 147 | 30 | 41 | Activity (Mus musculus [16]): 30 mg/kg |
| Cc1cccc(N2CCN(CCCCNC(=O)c3cc4ccccc4o3)CC2)c1 | 4.5 |  |  |  |  | 206 | 263 |  | Active | Active | 128 | 30 | 155 |  |
| O=C(CCCN1CCC(O)(c2ccc(Cl)cc2)CC1)c1ccc(F)cc1 [HALOPERIDOL] |  |  |  |  |  |  |  |  | Active | Active |  |  |  | ED50 (Mus musculus [13]): 0.08 mg/kg |
| Cc1cccc(N2CCN(CCCCCCN3CCN(c4ccccn4)CC3)CC2)c1 | 44 | 8700 | 4.23 | 2 | 10 | 150 | > 1000 | 2.72 | Active | Active |  |  |  | Activity (Mus musculus [20]): inactive; Activity (Mus musculus [21]): Active |
| c1ccc(N2CCN(CCCCCCN3CCN(c4ccccn4)CC3)CC2)cc1 | 34 | 13000 | 3.61 | 30 | 39 | > 1000 | > 1000 | 2.14 | Active | Active | 58 | 60 | 50 | Activity (Mus musculus [14]): 10 mg/kg; Activity (Mus musculus [22]): 30 mg/kg |
